Data set [1] concerns the target T1, UDP-glucuronosyltransferase 1A3 (Homo sapiens, UniProt P35503).
T1 sequence (P35503 whole entry): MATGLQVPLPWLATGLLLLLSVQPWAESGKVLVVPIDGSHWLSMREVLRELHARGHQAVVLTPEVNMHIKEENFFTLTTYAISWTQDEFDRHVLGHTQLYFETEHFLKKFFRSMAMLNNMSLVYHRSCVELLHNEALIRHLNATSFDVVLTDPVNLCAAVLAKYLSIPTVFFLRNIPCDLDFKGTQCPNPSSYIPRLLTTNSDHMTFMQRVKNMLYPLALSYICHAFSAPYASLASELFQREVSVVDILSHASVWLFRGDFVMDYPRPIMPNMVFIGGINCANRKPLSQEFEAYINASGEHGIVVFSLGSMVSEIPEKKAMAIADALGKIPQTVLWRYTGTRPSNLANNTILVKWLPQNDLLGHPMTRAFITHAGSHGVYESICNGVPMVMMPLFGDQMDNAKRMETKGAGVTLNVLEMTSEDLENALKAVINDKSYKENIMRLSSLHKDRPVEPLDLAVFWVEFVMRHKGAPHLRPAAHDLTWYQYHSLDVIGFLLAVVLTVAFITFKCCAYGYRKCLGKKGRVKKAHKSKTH
In words: Activity of human recombinant UGT1A3 expressed in baculovirus-infected Sf9 cells assessed as glucuronidation activity per mg of protein at 100 to 200 uM after 60 mins in presence of 3 mM UDP-GlcUA. The format is ADME. The settings on record: sf9, 1 h. In outline: (§1)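 Screening: 5 μg recombinant UGT protein (His-tag levels normalized) in Tris-HCl pH 7.4, 5 mM MgCl2, 5 mM saccharolactone, 2% DMSO to permeabilize membranes. Substrate at 100 or 200 μM, added in water. Started with 3 mM UDP-GlcUA, 60 min at 37°C, stopped with ethanol, then centrifuged. Glucuronide quantified by reversed-phase C18 HPLC against the substrate response; triplicates.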

The target of data set [2] is T2, UDP-glucuronosyltransferase 1A8 (Homo sapiens, UniProt Q9HAW9).
T2 sequence (Q9HAW9 whole entry): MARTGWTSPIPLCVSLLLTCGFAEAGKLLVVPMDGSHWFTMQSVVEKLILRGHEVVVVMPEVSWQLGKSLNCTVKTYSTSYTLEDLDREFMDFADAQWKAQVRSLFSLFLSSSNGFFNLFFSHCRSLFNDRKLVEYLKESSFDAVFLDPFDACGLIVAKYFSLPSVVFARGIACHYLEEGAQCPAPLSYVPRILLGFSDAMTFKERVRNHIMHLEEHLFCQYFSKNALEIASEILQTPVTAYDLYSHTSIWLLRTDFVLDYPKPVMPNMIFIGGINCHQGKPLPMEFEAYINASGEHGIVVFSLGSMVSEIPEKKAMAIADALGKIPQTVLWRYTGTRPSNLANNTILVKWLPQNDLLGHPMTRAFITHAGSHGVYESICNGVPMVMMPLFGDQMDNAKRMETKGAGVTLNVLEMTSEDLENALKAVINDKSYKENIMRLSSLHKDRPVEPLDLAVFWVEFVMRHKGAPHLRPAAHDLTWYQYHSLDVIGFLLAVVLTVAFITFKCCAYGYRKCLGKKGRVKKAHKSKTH
In words: Activity of human recombinant UGT1A8 expressed in baculovirus-infected Sf9 cells assessed as glucuronidation activity per mg of protein at 100 to 200 uM after 60 mins in presence of 3 mM UDP-GlcUA. The following applies: sf9, 1 h. The format is ADME. Put shortly:
as §1

Data set [3] can be described thus: Drug metabolism in human colon microsomes assessed as glucuronidation activity at 0.1 mM for 60 mins in presence of 3 mM UDP-GlcUA. The following applies: 1 h, 100 µM. The format is ADME, microsome. In outline:
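Microsomes from single donors (20 μg protein) incubated with 0.1 mM substrate and 3 mM UDP-GlcUA for 60 min at 37°C in Tris-HCl pH 7.4 buffer with 5 mM MgCl2, 5 mM saccharolactone and 2% DMSO. Glucuronide measured by HPLC; donor data summarized as box-and-whisker plots.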

The target in data set [4] is T3, UDP-glucuronosyltransferase 1A10 (Homo sapiens, UniProt Q9HAW8).
T3 sequence (Q9HAW8 whole entry): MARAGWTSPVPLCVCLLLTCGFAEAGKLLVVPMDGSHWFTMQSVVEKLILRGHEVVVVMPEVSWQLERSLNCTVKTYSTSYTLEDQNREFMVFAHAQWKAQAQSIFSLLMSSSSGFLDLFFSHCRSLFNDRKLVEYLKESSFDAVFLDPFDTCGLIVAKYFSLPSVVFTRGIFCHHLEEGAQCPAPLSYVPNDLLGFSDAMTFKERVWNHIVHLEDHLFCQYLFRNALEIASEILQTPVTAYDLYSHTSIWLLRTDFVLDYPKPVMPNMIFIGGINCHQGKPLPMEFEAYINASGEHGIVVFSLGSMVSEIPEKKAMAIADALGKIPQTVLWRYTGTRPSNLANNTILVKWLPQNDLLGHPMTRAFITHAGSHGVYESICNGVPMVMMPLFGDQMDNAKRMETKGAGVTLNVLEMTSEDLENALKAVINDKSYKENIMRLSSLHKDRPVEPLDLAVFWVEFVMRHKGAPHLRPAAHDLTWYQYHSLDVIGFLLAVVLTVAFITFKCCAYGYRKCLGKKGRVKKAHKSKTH
Put plainly: Drug metabolism assessed as human recombinant UGT1A10-mediated compound formation treated with C-1311 for 60 mins by ESI-MS/UV-vis spectroscopy in presence of 3 mM UDP-GlcUA. The format is ADME. The following applies: recombinant enzyme, 1 h. In outline:
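Protein (5 μg UGT1A10 or microsomal) incubated with 0.2 mM substrate and 3 mM UDP-GlcUA, 60 min. HPLC on C18 at 25°C with a 15–80% methanol gradient in 0.05 M ammonium formate pH 3.4 at 1 ml/min. ESI positive-ion MS and UV/Vis spectra taken from the peaks. Glucuronide confirmed by 60 min further treatment with 1000 U E. coli β-glucuronidase.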

The subject of another data set is Liver microsome. In words: Drug metabolism in human liver microsomes assessed as metabolite formation treated with C-1305 for 60 mins by ESI-MS/UV-vis spectroscopy in presence of 3 mM UDP-GlcUA. The settings on record: 1 h. It counts as ADME. In outline:
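Recombinant human UGT1A1 or UGT1A9 (5 μg protein), or single-donor human liver or intestinal microsomes (20 μg), incubated in Tris-HCl pH 7.4 with 5 mM MgCl2, 5 mM saccharolactone, 2% DMSO and 100 or 200 μM substrate. Started with UDP-GlcUA, 60 min at 37°C, in triplicate. Product identified by HPLC with positive-ion ESI-MS and UV/Vis spectra, and confirmed by β-glucuronidase hydrolysis.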
For orientation: Liver microsomes are vesicles of endoplasmic reticulum, rich in cytochrome P450 enzymes.

Bounds are passed on as bounds.

As to `CCN(CC)CCNc1ccc2ncn3c4ccc(O)cc4c(=O)c1c23` [C-1311], the Drug metabolism was < 0.1 nmol/min/mg in data set [1], 0.2 nmol/min/mg in data set [2], “metabolite_detected” in data set [3] and “metabolite_detected” in data set [4].
In the case of `CN(C)CCCNc1ccc2nnn3c4ccc(O)cc4c(=O)c1c23`, the Drug metabolism was < 0.1 nmol/min/mg in data set [1], 0.2 nmol/min/mg in data set [2], “metabolite_detected” in the data set on Liver microsome and “metabolite_detected” in data set [3].

The values are drawn from ChEMBL document CHEMBL3526062, “Role of human UDP-glucuronosyltransferases in the biotransformation of the triazoloacridinone and imidazoacridinone antitumor agents C-1305 and C-1311: highly selective substrates for UGT1A10” (Drug Metab Dispos, 2012).
